# Published values of several laboratories.
# Each line is one published result; the experiments were not run side by side.
# PPO3: PPO3 (Agaricus bisporus, UniProt C7FF04)
# HTR2A: 5-hydroxytryptamine receptor 2A (HTR2A, Homo sapiens, UniProt P28223)
SMILES,target,read-out,action,technique,tested at,inhibition
COc1cc(/C=C/C(=O)O)ccc1OCc1cn(CC(=O)Nc2cccc(Cl)c2)nn1,PPO3,enzyme activity,inhibitor,,40 µM,11.4%
CN1CCC[C@H]1c1cccnc1,"Neuronal acetylcholine receptor; alpha4/beta2 (Rattus norvegicus, UniProt P09483+P12390)",ligand displacement,,radioligand,50 µM,97.6%
COc1cc2cc3c4c(cc(OC)c(OC)c4c2cc1OC)CCN3C,HTR2A,ligand displacement,,radioligand,10 µM,10%
COc1cc(/C=C/C(=O)O)ccc1OCc1cn(CC(=O)Nc2ccccc2[N+](=O)[O-])nn1,PPO3,enzyme activity,inhibitor,,40 µM,11.5%
COc1cc2c(cc1OC)-c1c(OC)c(OC)cc3c1[C@H](C2)N(C)CC3,HTR2A,ligand displacement,,radioligand,10 µM,65%
c1cncc([C@@H]2CCCN2)c1,"Kappa-type opioid receptor (OPRK1, Homo sapiens, UniProt P41145)",ligand displacement,,,50 µM,-6.74%
CC(C)CC(=O)OC[C@H]1O[C@@](C#N)(c2ccc3c(N)ncnn23)[C@H](O)[C@@H]1O,"Adenosine receptor A2a (ADORA2A, Homo sapiens, UniProt P29274)",cell-free assay,,,20 µM,13%
CCOC(=O)Cc1c2c3c(cc(OC)c(OC)c3c3cc(OC)c(OC)cc13)CCN2C,HTR2A,ligand displacement,,radioligand,10 µM,17%
COc1cc(/C=C/C(=O)O)ccc1OCc1cn(CC(=O)Nc2ccc(Cl)cc2Cl)nn1,PPO3,enzyme activity,inhibitor,,40 µM,7.73%
